Converted amounts (≈) assume the structure as drawn.
Legend:
Type in all cases: functional
[1] = system: Staphylococcus epidermidis; experiment: In vitro antibacterial activity was determined against methicillin-resistant Staphylococcus epidermidis MB5181.
Outline: (§1)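 Minimum inhibitory concentration determined by agar dilution. The S. aureus pMS520/Smith and S. epidermidis MB5181 strains are methicillin-resistant isolates.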

Pseudomonas aeruginosa [2] = experiment: In vitro antibacterial activity was determined against Pseudomonas aeruginosa AK109.
Pseudomonas aeruginosa [3] = experiment: In vitro antibacterial activity was determined against ceftazidime- resistant Pseudomonas aeruginosa AKR17.; outline: as §1
Escherichia coli = experiment: In vitro antibacterial activity was determined against Escherichia coli NIHJ JC2.
Staphylococcus aureus [4] = experiment: In vitro antibacterial activity was determined against Staphylococcus aureus 209P NIHJ JCI.
Staphylococcus aureus [5] = experiment: In vitro antibacterial activity was determined against methicillin-resistant Staphylococcus aureus pMS520/Smith.; outline: as §1
Staphylococcus aureus [6] = experiment: TIn vitro antibacterial activity against methicillin-resistant Staphylococcus aureus pMS520/Smith.; outline: as §1

C[C@@H](O)[C@H]1C(=O)N2C(C(=O)O)=C(S[C@@H]3CN[C@H](CSc4ccc(CN)cc4)C3)[C@H](C)[C@H]12 showed an MIC [1] of 3.13 µg/mL (≈ 6.75 µM), an MIC (Pseudomonas aeruginosa [2]) of 0.78 µg/mL (≈ 1.68 µM) and an MIC (Pseudomonas aeruginosa [3]) of 3.13 µg/mL (≈ 6.75 µM). The MIC (Escherichia coli) was 0.025 µg/mL (≈ 0.0539 µM), the MIC (Staphylococcus aureus [4]) was under 0.006 µg/mL and the MIC (Staphylococcus aureus [5]) was 1.56 µg/mL (≈ 3.36 µM).
For C[C@@H](O)[C@H]1C(=O)N2C(C(=O)O)=C(S[C@@H]3CN[C@H](COc4ccccc4)C3)[C@H](C)[C@H]12, the MIC [1] was 25 µg/mL (≈ 59.7 µM), the MIC (Pseudomonas aeruginosa [2]) was 25 µg/mL (≈ 59.7 µM) and the MIC (Pseudomonas aeruginosa [3]) was over 50 µg/mL. The MIC (Escherichia coli) was 0.39 µg/mL (≈ 0.932 µM), the MIC (Staphylococcus aureus [4]) was 0.012 µg/mL (≈ 0.0287 µM) and the MIC (Staphylococcus aureus [5]) was 25 µg/mL (≈ 59.7 µM).
Molecule C[C@@H](O)[C@H]1C(=O)N2C(C(=O)O)=C(S[C@@H]3CN[C@H](c4ccc(CN)cc4)C3)[C@H](C)[C@H]12 has an MIC [1] of 3.13 µg/mL (≈ 7.5 µM), an MIC (Pseudomonas aeruginosa [2]) of 0.78 µg/mL (≈ 1.87 µM) and an MIC (Pseudomonas aeruginosa [3]) of 6.25 µg/mL (≈ 15 µM). It also gave an MIC (Staphylococcus aureus [6]) of 1.56 µg/mL (≈ 3.74 µM), an MIC (Escherichia coli) of 0.025 µg/mL (≈ 0.0599 µM) and an MIC (Staphylococcus aureus [4]) of under 0.006 µg/mL.
C[C@@H](O)[C@H]1C(=O)N2C(C(=O)O)=C(S[C@@H]3CN[C@H](CNc4ccccc4)C3)[C@H](C)[C@H]12 gave an MIC [1] of 6.25 µg/mL (≈ 15 µM), an MIC (Pseudomonas aeruginosa [2]) of 12.5 µg/mL (≈ 29.9 µM) and an MIC (Pseudomonas aeruginosa [3]) of 25 µg/mL (≈ 59.9 µM). It also gave an MIC (Escherichia coli) of 0.05 µg/mL (≈ 0.12 µM), an MIC (Staphylococcus aureus [4]) of under 0.006 µg/mL and an MIC (Staphylococcus aureus [5]) of 12.5 µg/mL (≈ 29.9 µM).
With C[C@@H](O)[C@H]1C(=O)N2C(C(=O)O)=C(S[C@@H]3CN[C@H](Cc4ccc(CN)cc4)C3)[C@H](C)[C@H]12 the MIC [1] was 3.13 µg/mL (≈ 7.25 µM), the MIC (Pseudomonas aeruginosa [2]) was 0.39 µg/mL (≈ 0.904 µM) and the MIC (Pseudomonas aeruginosa [3]) was 6.25 µg/mL (≈ 14.5 µM). The MIC (Escherichia coli) was 0.025 µg/mL (≈ 0.0579 µM), the MIC (Staphylococcus aureus [4]) was under 0.006 µg/mL and the MIC (Staphylococcus aureus [5]) was 3.13 µg/mL (≈ 7.25 µM).
Work on C[C@@H](O)[C@H]1C(=O)N2C(C(=O)O)=C(S[C@@H]3CN[C@H](CNc4ccc(CN)cc4)C3)[C@H](C)[C@H]12 yielded an MIC [1] of 6.25 µg/mL (≈ 14 µM), an MIC (Pseudomonas aeruginosa [2]) of 1.56 µg/mL (≈ 3.49 µM) and an MIC (Pseudomonas aeruginosa [3]) of 12.5 µg/mL (≈ 28 µM). The MIC (Escherichia coli) was 0.025 µg/mL (≈ 0.056 µM), the MIC (Staphylococcus aureus [4]) was under 0.006 µg/mL and the MIC (Staphylococcus aureus [5]) was 3.13 µg/mL (≈ 7.01 µM).
C[C@@H](O)[C@H]1C(=O)N2C(C(=O)O)=C(S[C@@H]3CN[C@@H](Cc4ccc(CN)cc4)C3)[C@H](C)[C@H]12 was tested, and the MIC [1] was 12.5 µg/mL (≈ 29 µM), the MIC (Pseudomonas aeruginosa [2]) was 25 µg/mL (≈ 57.9 µM) and the MIC (Pseudomonas aeruginosa [3]) was over 100 µg/mL. For the same molecule, the MIC (Escherichia coli) was 0.39 µg/mL (≈ 0.904 µM), the MIC (Staphylococcus aureus [4]) was 0.05 µg/mL (≈ 0.116 µM) and the MIC (Staphylococcus aureus [5]) was 12.5 µg/mL (≈ 29 µM).
For C[C@@H](O)[C@H]1C(=O)N2C(C(=O)O)=C(S[C@@H]3CN[C@H](CCc4ccc(CN)cc4)C3)[C@H](C)[C@H]12, the MIC [1] was 25 µg/mL (≈ 56.1 µM), the MIC (Pseudomonas aeruginosa [2]) was 0.78 µg/mL (≈ 1.75 µM) and the MIC (Pseudomonas aeruginosa [3]) was 6.25 µg/mL (≈ 14 µM). The MIC (Escherichia coli) was 0.025 µg/mL (≈ 0.0561 µM), the MIC (Staphylococcus aureus [4]) was under 0.006 µg/mL and the MIC (Staphylococcus aureus [5]) was 3.13 µg/mL (≈ 7.02 µM).
C[C@@H](O)[C@H]1C(=O)N2C(C(=O)O)=C(S[C@@H]3CN[C@H](Cc4ccccc4)C3)[C@H](C)[C@H]12 was tested, and the MIC [1] was 3.13 µg/mL (≈ 7.78 µM), the MIC (Pseudomonas aeruginosa [2]) was 25 µg/mL (≈ 62.1 µM) and the MIC (Pseudomonas aeruginosa [3]) was over 50 µg/mL. The MIC (Escherichia coli) was 0.1 µg/mL (≈ 0.248 µM), the MIC (Staphylococcus aureus [4]) was under 0.006 µg/mL and the MIC (Staphylococcus aureus [5]) was 6.25 µg/mL (≈ 15.5 µM).
C[C@@H](O)[C@H]1C(=O)N2C(C(=O)O)=C(S[C@@H]3CN[C@H](CCc4ccccc4)C3)[C@H](C)[C@H]12 was tested, and the MIC [1] was 3.13 µg/mL (≈ 7.51 µM), the MIC (Pseudomonas aeruginosa [2]) was 25 µg/mL (≈ 60 µM) and the MIC (Pseudomonas aeruginosa [3]) was over 50 µg/mL. For the same molecule, the MIC (Escherichia coli) was 0.05 µg/mL (≈ 0.12 µM), the MIC (Staphylococcus aureus [4]) was under 0.006 µg/mL and the MIC (Staphylococcus aureus [5]) was 6.25 µg/mL (≈ 15 µM).
For C[C@@H](O)[C@H]1C(=O)N2C(C(=O)O)=C(SCCNC=N)C[C@H]12.O, the MIC [1] was 50 µg/mL, the MIC (Pseudomonas aeruginosa [2]) was 1.56 µg/mL and the MIC (Pseudomonas aeruginosa [3]) was 3.13 µg/mL. For the same molecule, the MIC (Escherichia coli) was 0.01 µg/mL, the MIC (Staphylococcus aureus [4]) was under 0.006 µg/mL and the MIC (Staphylococcus aureus [5]) was 50 µg/mL.
Work on C[C@@H](O)[C@H]1C(=O)N2C(C(=O)O)=C(S[C@@H]3CN[C@H](COc4ccc(CN)cc4)C3)[C@H](C)[C@H]12 yielded an MIC [1] of 6.25 µg/mL (≈ 14 µM), an MIC (Pseudomonas aeruginosa [2]) of 1.56 µg/mL (≈ 3.49 µM) and an MIC (Pseudomonas aeruginosa [3]) of 12.5 µg/mL (≈ 27.9 µM). For the same molecule, the MIC (Escherichia coli) was 0.025 µg/mL (≈ 0.0559 µM), the MIC (Staphylococcus aureus [4]) was under 0.006 µg/mL and the MIC (Staphylococcus aureus [5]) was 3.13 µg/mL (≈ 6.99 µM).
C[C@@H](O)[C@H]1C(=O)N2C(C(=O)O)=C(S[C@@H]3CN[C@@H](CSc4ccc(CN)cc4)C3)[C@H](C)[C@H]12 gave an MIC [1] of 3.13 µg/mL (≈ 6.75 µM), an MIC (Pseudomonas aeruginosa [2]) of 1.56 µg/mL (≈ 3.36 µM) and an MIC (Pseudomonas aeruginosa [3]) of 12.5 µg/mL (≈ 27 µM). For the same molecule, the MIC (Escherichia coli) was 0.05 µg/mL (≈ 0.108 µM), the MIC (Staphylococcus aureus [4]) was under 0.006 µg/mL and the MIC (Staphylococcus aureus [5]) was 3.13 µg/mL (≈ 6.75 µM).
Work on CN[C@H](CC(C)C)C(=O)N[C@H]1C(=O)N[C@@H](CC(N)=O)C(=O)N[C@H]2C(=O)N[C@H]3C(=O)N[C@H](C(=O)N[C@H](C(=O)O)c4cc(O)cc(O)c4-c4cc3ccc4O)[C@H](O)c3ccc(c(Cl)c3)Oc3cc2cc(c3O[C@@H]2O[C@H](CO)[C@@H](O)[C@H](O)[C@H]2O[C@H]2C[C@](C)(N)[C@H](O)[C@H](C)O2)Oc2ccc(cc2Cl)[C@H]1O [VANCOMYCIN] yielded an MIC (Pseudomonas aeruginosa [2]) of over 100 µg/mL, an MIC (Pseudomonas aeruginosa [3]) of over 100 µg/mL and an MIC (Escherichia coli) of over 100 µg/mL. It also gave an MIC (Staphylococcus aureus [5]) of 0.78 µg/mL (≈ 0.538 µM).
C[C@@H](O)[C@H]1C(=O)N2C(C(=O)O)=C(S[C@@H]3CN[C@H](CSc4ccccc4)C3)[C@H](C)[C@H]12 was tested, and the MIC [1] was 3.13 µg/mL (≈ 7.2 µM), the MIC (Pseudomonas aeruginosa [2]) was 50 µg/mL (≈ 115 µM) and the MIC (Pseudomonas aeruginosa [3]) was 50 µg/mL (≈ 115 µM). It also gave an MIC (Escherichia coli) of 0.1 µg/mL (≈ 0.23 µM), an MIC (Staphylococcus aureus [4]) of under 0.006 µg/mL and an MIC (Staphylococcus aureus [5]) of 6.25 µg/mL (≈ 14.4 µM).
Work on C[C@@H](O)[C@H]1C(=O)N2C(C(=O)O)=C(S[C@@H]3CN[C@@H](c4ccc(CN)cc4)C3)[C@H](C)[C@H]12 yielded an MIC [1] of 1.56 µg/mL (≈ 3.74 µM), an MIC (Pseudomonas aeruginosa [2]) of 0.39 µg/mL (≈ 0.934 µM) and an MIC (Pseudomonas aeruginosa [3]) of 3.13 µg/mL (≈ 7.5 µM). For the same molecule, the MIC (Escherichia coli) was 0.025 µg/mL (≈ 0.0599 µM), the MIC (Staphylococcus aureus [4]) was under 0.006 µg/mL and the MIC (Staphylococcus aureus [5]) was 0.78 µg/mL (≈ 1.87 µM).
